From the RNAGym collection of RNA variant scans (doi:10.1126/science.aae0568)
This sample holds only a part of the variants without activity.

B1: tRNA (parent)
chain: GUUCCGUUGGCGUAAUGGUAACGCGUCUCCCUCCUAAGGAGAAGACUGCGGGUUCGAGUCCCGUACGGAACG

Variants of: B1
Experiment: yeast fitness relative to wild type (ratio to wild type); higher = fitter; tRNA-Arg(CCU), competitive growth, 37 C, YPD
How it was run: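 Amplicons of the tRNA-Arg(CCU) gene were sequenced, 100-nucleotide paired-end, from the start population and from each end population of a pooled yeast competition. The competition, in six parallel replicates, lasted 24 hours in YPD at 37°C. Fitness relative to wild type was calculated from changes in genotype frequencies. Genotypes had to have ≥ 100 starting reads, and estimates < 0.5 were set to 0.5.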

Variant | yeast fitness
C4U G12C U26G C55U A69C | 0.504
C4U G17A | 0.973
C4U G17A A57U | ≤ 0.5
C4U G17A U19G A21G A43G | 0.554
C4U G17C C49A | 0.55
C4U G17C C49G G50C | 0.652
C4U G18A G23C C24G C46G U64G | ≤ 0.5
C4U G18C A57C | 0.639
C4U G18C C31U | ≤ 0.5
C4U G23C A36C | 0.597
C4U G23C A36C C66U | ≤ 0.5
C4U G23C A40U A42G G58C | ≤ 0.5
C4U G23C C30G | ≤ 0.5
C4U G23C G51A A69G | 0.586
C4U G25A A57U U59A | ≤ 0.5
C4U G25A C34G G52U | ≤ 0.5
C4U G25A G67C | 0.58
C4U G39C C46G C49G | ≤ 0.5
C4U G39U | 0.834
C4U G41A | 1.02
C4U G44A A69C | 0.568
C4U G50C G51C G56A | ≤ 0.5
C4U G52A G63C | 0.595
C4U G56A | 0.934

Variant | yeast fitness
C4U G58C A69U | 0.785
C4U G67U | 0.782
C4U U7A | 0.743
C4U U7A A37C | ≤ 0.5
C4U U7A A37C A40C G51A C55A G58A | ≤ 0.5
C4U U7A G39C | ≤ 0.5
C4U U7C G23A A40U A42C C60A | ≤ 0.5
C4U U7G C34G G51A | ≤ 0.5
C4U U7G G56C C60G C66U | ≤ 0.5
C4U U8A C33U A36U A65C | ≤ 0.5
C4U U8A G25C A43U C60G | ≤ 0.5
C4U U8A G48A C55U | ≤ 0.5
C4U U8A U13C U35C C46A | ≤ 0.5
C4U U8A U32G U35A C62U A69C | ≤ 0.5
C4U U8C A36G A40C G44C | ≤ 0.5
C4U U8C G17C C49A | ≤ 0.5
C4U U8G A20G U47G A57G | ≤ 0.5
C4U U13A A14U C29U A37G | 0.581
C4U U13A A14U C29U A37G U59C G68C | ≤ 0.5
C4U U13C C33U A65G | 0.617
C4U U16A A20U U35C G39C A42C C55G A70G | ≤ 0.5
C4U U16A A40C C55U C61A C66A | 0.528
C4U U16A C61U | 0.708
C4U U16C A36U C49U G58C C66U | ≤ 0.5

Variant | yeast fitness
C4U U16G C66G | ≤ 0.5
C4U U19A C30G A36C U47C | ≤ 0.5
C4U U19A G44C U53G | ≤ 0.5
C4U U19C A36G G39A G67A | ≤ 0.5
C4U U19C A37U C62A | ≤ 0.5
C4U U26A A45C | 0.53
C4U U26C A36C A37G U64A A70C | ≤ 0.5
C4U U26C G44A G52A C66U | ≤ 0.5
C4U U26G | 0.912
C4U U26G C62G | ≤ 0.5
C4U U28A A57C C61A | ≤ 0.5
C4U U32A | 0.712
C4U U32A G50A G67A | ≤ 0.5
C4U U35A | 0.659
C4U U35C | 0.715
C4U U35C A45G C49G G56A A65C | ≤ 0.5
C4U U53G | 0.558
C4U U54C | 0.921
C4U U64C | 0.962
C5A A14G C29G C55U A70U | ≤ 0.5
C5A A14G C31A C55A C61A G63A | 0.536
C5A A14G C31U C34U C60G G63A | ≤ 0.5
C5A A14U A15C C24G U26A | 0.78
C5A A14U A21C C61U | ≤ 0.5

Variant | yeast fitness
C5A A14U A21G G52A | 0.533
C5A A14U C27U C49G A57G | ≤ 0.5
C5A A14U C31G G63A | ≤ 0.5
C5A A14U G50A A57U A70G | ≤ 0.5
C5A A14U U53A | ≤ 0.5
C5A A14U U53A U59G | 0.597
C5A A15C C29A A42C A45G G56C | ≤ 0.5
C5A A15C C29A G39A C60G A70G | ≤ 0.5
C5A A15C C29U C46U U53A | 0.52
C5A A15C G39C | ≤ 0.5
C5A A15G C24U C29U C30G U35G | ≤ 0.5
C5A A20C C29U C34A C46A G50A A57U C66U | ≤ 0.5
C5A A20C U64A G67A | ≤ 0.5
C5A A20G C29A G51C G67C | ≤ 0.5
C5A A20G G39C G52A | 0.593
C5A A20G G41C A65U | ≤ 0.5
C5A A20U | 0.781
C5A A20U C29A | ≤ 0.5
C5A A21C C24A G50C | ≤ 0.5
C5A A21G G67C | 0.933
C5A A21U | 0.621
C5A A21U C24U C27G A70G | ≤ 0.5
C5A A36C | 0.608
C5A A36C A69C | 0.539

Variant | yeast fitness
C5A A36G A42C A43U | ≤ 0.5
C5A A36G C66U | 0.655
C5A A36G G44A U47C A70U | ≤ 0.5
C5A A36U | 0.678
C5A A36U G39A A45G G63U | ≤ 0.5
C5A A37C C46U A65C | ≤ 0.5
C5A A37U C66U | ≤ 0.5
C5A A40C | 0.727
C5A A40C C46U G52C | 0.547
C5A A40G C49G | 0.569
C5A A40G C62U | ≤ 0.5
C5A A40G C66U | 0.549
C5A A40U G67C | 0.627
C5A A42G G51C | ≤ 0.5
C5A A42G G63C | 0.59
C5A A43U U47C | 0.543
C5A A45U C55U G56A U59A C66G | ≤ 0.5
C5A A57U G68U A70G | 0.541
C5A A65C | 0.839
C5A A69U | 0.917
C5A A69U A70C | 0.768
C5A A70G | 0.922
C5A C11A | 0.592
C5A C11A A42U U53A | 0.616

Variant | yeast fitness
C5A C11A C24U U26C C29U C31G A42G | ≤ 0.5
C5A C11A C30U C31A G58A G67C | 0.548
C5A C11G A21U | 0.505
C5A C11G A21U C62U | ≤ 0.5
C5A C11G A40G G67C A69U | ≤ 0.5
C5A C11G C27U G41C | ≤ 0.5
C5A C11G C30U A36C A42G C61G | ≤ 0.5
C5A C11G G41C C49U | ≤ 0.5
C5A C11G G48C | ≤ 0.5
C5A C11G G51A | 0.538
C5A C11G G51A C61U | ≤ 0.5
C5A C11U A21C | 0.654
C5A C11U C34A A40U A42U C49A G50C A57C C66G | ≤ 0.5
C5A C11U G44C C49U | 0.53
C5A C22A G50C G58A A69C | 0.607
C5A C22G C27G A36U A40C A57U C66U | ≤ 0.5
C5A C22G C31G | ≤ 0.5
C5A C22U C49A C62U | ≤ 0.5
C5A C22U G39A A45C | ≤ 0.5
C5A C22U U35C C49U C66U | ≤ 0.5
C5A C24G A36G A65U | ≤ 0.5
C5A C24G A69C | ≤ 0.5
C5A C24G A69U | 0.578
C5A C24G C29G A40C A43U U47A C60A | ≤ 0.5

Variant | yeast fitness
C5A C24G U26A C29G U32A A65U | ≤ 0.5
C5A C24G U26A C29G U32A G48A C66G G67U | ≤ 0.5
C5A C24U A37G A40G A42U C49U | ≤ 0.5
C5A C24U A37G A40G A42U C49U G67C A70G | ≤ 0.5
C5A C27A | 0.936
C5A C27G A57C | ≤ 0.5
C5A C27G U47C A70U | 0.578
C5A C27U C31G A43C C49G G52C U59A | ≤ 0.5
C5A C29A C34G G68C | ≤ 0.5
C5A C29G A43G | ≤ 0.5
C5A C29G C61A | ≤ 0.5
C5A C29U A45C | 0.546
C5A C29U A57G U59C | ≤ 0.5
C5A C30A A43U A57G | ≤ 0.5
C5A C30A C34U C46U | ≤ 0.5
C5A C30A G44A | 0.584
C5A C30U | 0.693
C5A C30U A40U | 0.621
C5A C30U G52A | ≤ 0.5
C5A C30U G68U | 0.567
C5A C31G A40G | 0.529
C5A C31G U47A | 0.745
C5A C33A G39C G51C C62U A69C | ≤ 0.5
